The values below come from ChEMBL document CHEMBL1127395, “Synthesis and antimicrobial activity of novel 3-[(aminopyrimidiniumyl)thio]methyl cephalosporins” (1994).

Converted amounts (≈) assume the structure as drawn. A value given as a limit tells only on which side of the number the result lay.

One assay has as its system Citrobacter freundii. Kind of assay: In vitro minimum inhibitory concentration for Citrobacter freundii (ATCC-8090) by agar dilution method. It counts as functional. Put shortly: (§1)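 Two-fold serial dilutions of each compound dispersed in Mueller-Hinton agar; plates spot-inoculated with 2 μL of standard test strain at 10^7 CFU/mL, incubated 37 °C for 20 h; MIC read as lowest concentration inhibiting growth.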
A general note: In agar dilution the substance is mixed into plates at graded concentrations.

Another assay concerns Enterobacter cloacae. In words: In vitro minimum inhibitory concentration for Enterobacter cloacae (ATCC-27508) by agar dilution method. The format is functional. Put shortly:
as §1

For the next assay, the system named is Klebsiella aerogenes. In words: In vitro minimum inhibitory concentration for Enterobacter aerogenes (ATCC-29751) by agar dilution method. The format is functional. The procedure, abridged: as §1
In the next assay the test system is Klebsiella pneumoniae. Kind of assay: In vitro minimum inhibitory concentration for Klebsiella pneumoniae (ATCC-10031) by agar dilution method. It counts as functional.
For assay [1], the system named is Pseudomonas aeruginosa. In words: In vitro minimum inhibitory concentration for Pseudomonas aeruginosa (ATCC-27853) by agar dilution method. It counts as functional. Put shortly: as §1
The subject of a further assay is Proteus vulgaris. In words: In vitro minimum inhibitory concentration for Proteus vulgaris (ATCC-6059) by agar dilution method. It counts as functional. Put shortly:
as §1

The test system of a further assay is Salmonella typhimurium. In words: In vitro minimum inhibitory concentration for Salmonella Typhimurium (ATCC-14028) by agar dilution method. The format is functional, Salmonella enterica subsp. enterica serovar Typhimurium. Put shortly: as §1
The subject of the next assay is Serratia marcescens. Kind of assay: In vitro minimum inhibitory concentration for Serratia marcescens (ATCC-27117) by agar dilution method. It counts as functional. Put shortly: as §1
Assay [2] deals with Staphylococcus epidermidis. Kind of assay: In vitro minimum inhibitory concentration for Staphylococcus epidermidis (ATCC-12228) by agar dilution method. It counts as functional. Put shortly:
as §1

The next assay concerns Staphylococcus aureus. Kind of assay: In vitro minimum inhibitory concentration for Staphylococcus aureus (ATCC 6538p) by agar dilution method. The format is functional. The procedure, abridged:
as §1

A further assay has as its system Escherichia coli. Kind of assay: In vitro minimum inhibitory concentration for Escherichia coli (ATCC-10536) by agar dilution method. The format is functional. Put shortly:
as §1

Assay [3] deals with Pseudomonas aeruginosa. In words: In vitro minimum inhibitory concentration for Pseudomonas aeruginosa (ATCC 10145) by agar dilution method. The format is functional. Put shortly: as §1
The mark [4] stands for this setting: Citrobacter freundii, read-out: MIC.
The mark [5] stands for this setting: Enterobacter cloacae, read-out: MIC.
Setting [6] is: Klebsiella aerogenes, read-out: MIC.
The mark [7] stands for this setting: Klebsiella pneumoniae, read-out: MIC.
[8] abbreviates: Pseudomonas aeruginosa, read-out: MIC.
Setting [9] is: Proteus vulgaris, read-out: MIC.
[10] abbreviates: Salmonella enterica, read-out: MIC.
[11] abbreviates: Serratia marcescens, read-out: MIC.
The mark [12] stands for this setting: Staphylococcus epidermidis, read-out: MIC.
Setting [13] is: Staphylococcus aureus, ATCC 6538p, read-out: MIC.
[14] abbreviates: Escherichia coli, read-out: MIC.

The MIC is the smallest concentration in the dilution series that meets the test's criterion for growth inhibition. Take `Cc1cccc(C)c1-[n+]1c(N)cc(N)nc1SCC1=C(C(=O)[O-])N2C(=O)C(NC(=O)/C(=N\OC(C)(C)C(=O)O)c3cnc(N)s3)C2SC1` (stereo not given): the MIC was 1 µg/mL (≈ 1.4 µM) in the assay with Citrobacter freundii (setting [4]); 0.25 µg/mL (≈ 0.35 µM) in the assay on Enterobacter cloacae (setting [5]); 2 µg/mL (≈ 2.8 µM) in the assay on Klebsiella aerogenes (setting [6]); 0.25 µg/mL (≈ 0.35 µM) in the assay on Klebsiella pneumoniae (setting [7]); 4 µg/mL (≈ 5.6 µM) in the assay on Pseudomonas aeruginosa [1] (setting [8]); 0.5 µg/mL (≈ 0.7 µM) in the assay with Proteus vulgaris (setting [9]). Moreover, the MIC in the assay with Salmonella typhimurium (setting [10]) came to 2 µg/mL (≈ 2.8 µM); in the assay with Serratia marcescens (setting [11]) it was 2 µg/mL (≈ 2.8 µM); in assay [2] (setting [12]), 2 µg/mL (≈ 2.8 µM); in the assay on Staphylococcus aureus (setting [13]) it was 4 µg/mL (≈ 5.6 µM); in the assay on Escherichia coli (setting [14]) it was 0.5 µg/mL (≈ 0.7 µM); with Pseudomonas aeruginosa [3], 8 µg/mL (≈ 11.2 µM).

On to `C[n+]1c(O)cc(O)nc1SCC1=C(C(=O)[O-])N2C(=O)C(NC(=O)/C(=N\OC(C)(C)C(=O)O)c3cnc(N)s3)C2SC1` (stereo not given), for which the MIC with Citrobacter freundii (setting [4]) was found to be 4 µg/mL (≈ 6.39 µM); in the assay on Enterobacter cloacae (setting [5]), 1 µg/mL (≈ 1.6 µM); with Klebsiella aerogenes (setting [6]) it was 16 µg/mL (≈ 25.6 µM); in the assay with Klebsiella pneumoniae (setting [7]), 2 µg/mL (≈ 3.2 µM); in the assay with Pseudomonas aeruginosa [1] (setting [8]), 16 µg/mL (≈ 25.6 µM); in the assay with Proteus vulgaris (setting [9]) it was 0.5 µg/mL (≈ 0.799 µM). Also, the MIC is 16 µg/mL (≈ 25.6 µM) with Salmonella typhimurium (setting [10]); 16 µg/mL (≈ 25.6 µM) in the assay on Serratia marcescens (setting [11]); more than 128 µg/mL in [2] (setting [12]); more than 128 µg/mL with Staphylococcus aureus (setting [13]); 4 µg/mL (≈ 6.39 µM) with Escherichia coli (setting [14]); 32 µg/mL (≈ 51.1 µM) in the assay with Pseudomonas aeruginosa [3].

For `C/C=C/[n+]1c(N)cc(N)nc1SCC1=C(C(=O)[O-])N2C(=O)C(NC(=O)/C(=N\OC(C)(C)C(=O)O)c3cnc(N)s3)C2SC1` (stereo not given), the MIC is 0.13 µg/mL (≈ 0.2 µM) in the assay with Citrobacter freundii (setting [4]); 0.03 µg/mL (≈ 0.0462 µM) with Enterobacter cloacae (setting [5]); 2 µg/mL (≈ 3.08 µM) in the assay with Klebsiella aerogenes (setting [6]); 0.06 µg/mL (≈ 0.0923 µM) in the assay on Klebsiella pneumoniae (setting [7]); 2 µg/mL (≈ 3.08 µM) in the assay on Pseudomonas aeruginosa [1] (setting [8]); 0.06 µg/mL (≈ 0.0923 µM) with Proteus vulgaris (setting [9]). The MIC in the assay on Salmonella typhimurium (setting [10]) stood at 0.25 µg/mL (≈ 0.385 µM); in the assay on Serratia marcescens (setting [11]), 0.13 µg/mL (≈ 0.2 µM); in [2] (setting [12]) it was 2 µg/mL (≈ 3.08 µM); in the assay on Staphylococcus aureus (setting [13]), 4 µg/mL (≈ 6.16 µM); in the assay on Escherichia coli (setting [14]) it was 0.13 µg/mL (≈ 0.2 µM); against Pseudomonas aeruginosa [3], 2 µg/mL (≈ 3.08 µM).

As for `Cc1c(N)nc(SCC2=C(C(=O)[O-])N3C(=O)C(NC(=O)/C(=N\OC(C)(C)C(=O)O)c4cnc(N)s4)C3SC2)[n+]2ncn(C)c12` (stereo not given), the MIC with Citrobacter freundii (setting [4]) came to 0.06 µg/mL (≈ 0.0905 µM); in the assay with Enterobacter cloacae (setting [5]), 0.02 µg/mL (≈ 0.0302 µM); in the assay with Klebsiella aerogenes (setting [6]) it was 1 µg/mL (≈ 1.51 µM); with Klebsiella pneumoniae (setting [7]) it was 0.06 µg/mL (≈ 0.0905 µM); in the assay with Pseudomonas aeruginosa [1] (setting [8]), 2 µg/mL (≈ 3.02 µM); in the assay on Proteus vulgaris (setting [9]) it was 0.06 µg/mL (≈ 0.0905 µM). The MIC in the assay with Salmonella typhimurium (setting [10]) worked out at 0.25 µg/mL (≈ 0.377 µM); in the assay with Serratia marcescens (setting [11]) it was 0.25 µg/mL (≈ 0.377 µM); in [2] (setting [12]), 2 µg/mL (≈ 3.02 µM); with Staphylococcus aureus (setting [13]), 8 µg/mL (≈ 12.1 µM); with Escherichia coli (setting [14]) it was 0.13 µg/mL (≈ 0.196 µM); in the assay on Pseudomonas aeruginosa [3], 4 µg/mL (≈ 6.04 µM).

As for `C[n+]1c(N)cc(N)nc1SCC1=C(C(=O)[O-])N2C(=O)C(NC(=O)/C(=N\OC(C)(C)C(=O)O)c3cnc(N)s3)C2SC1` (stereo in doubt; 23), the MIC is 0.13 µg/mL (≈ 0.208 µM) in the assay on Citrobacter freundii; 0.06 µg/mL (≈ 0.0962 µM) in the assay on Enterobacter cloacae; 2 µg/mL (≈ 3.21 µM) against Klebsiella aerogenes; 0.06 µg/mL (≈ 0.0962 µM) against Klebsiella pneumoniae; 2 µg/mL (≈ 3.21 µM) in the assay with Pseudomonas aeruginosa [1]; 0.06 µg/mL (≈ 0.0962 µM) in the assay on Proteus vulgaris. Besides, the MIC was determined as 0.25 µg/mL (≈ 0.401 µM) in the assay on Salmonella typhimurium; 0.13 µg/mL (≈ 0.208 µM) against Serratia marcescens; 2 µg/mL (≈ 3.21 µM) in [2]; 4 µg/mL (≈ 6.41 µM) with Staphylococcus aureus; 0.06 µg/mL (≈ 0.0962 µM) with Escherichia coli.

In the case of `CC(C)(O/N=C(\C(=O)N[C@@H]1C(=O)N2C(C(=O)[O-])=C(C[n+]3ccccc3)CS[C@H]12)c1csc(N)n1)C(=O)O` [CEFTAZIDIME], the MIC with Citrobacter freundii (setting [4]) was found to be 0.13 µg/mL (≈ 0.238 µM); in the assay with Enterobacter cloacae (setting [5]), 0.03 µg/mL (≈ 0.0549 µM); in the assay with Klebsiella aerogenes (setting [6]), 4 µg/mL (≈ 7.32 µM); in the assay on Pseudomonas aeruginosa [1] (setting [8]), 1 µg/mL (≈ 1.83 µM); in the assay with Proteus vulgaris (setting [9]), 0.06 µg/mL (≈ 0.11 µM); in the assay on Salmonella typhimurium (setting [10]) it was 0.25 µg/mL (≈ 0.457 µM). In addition, the MIC in the assay on Serratia marcescens (setting [11]) was found to be 0.13 µg/mL (≈ 0.238 µM); in assay [2] (setting [12]), 4 µg/mL (≈ 7.32 µM); in the assay with Staphylococcus aureus (setting [13]), 8 µg/mL (≈ 14.6 µM); with Escherichia coli (setting [14]) it was 0.06 µg/mL (≈ 0.11 µM); in the assay on Pseudomonas aeruginosa [3] it was 2 µg/mL (≈ 3.66 µM).
